Source: ChEMBL document CHEMBL4689842, “EUbOPEN Chemogenomics Library wave 1” (2021)

Test system: HEK-293T
Test: Multiplex assay against HEK293T;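 for Population Tubulin-Different-Phenotype (%): share of the cells with healthy nuclei that show this phenotype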
Assay type: toxicity, cell-based
Details: human
How it was run: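 With compound added, live cells were imaged on a CQ1 microscope at 37°C and 5% CO2; staining with Hoechst33342, BioTracker Green Microtubule Cytoskeleton Dye, MitoTracker Red and Annexin V Alexa Fluor 680 had been done at seeding. The CellPathfinder machine-learning gating scheme split cells into Hoechst high-intensity objects or normal cells, normal cells into healthy, pyknosed or fragmented nuclei, and pyknosed cells into mitotic or apoptotic. The tubulin, mitochondrial-mass and membrane-permeability phenotypes are per cents of healthy-nucleus cells.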

[1] = 12 h, 1 µM, compound concentration 1 uM, replicate 1
[2] = 12 h, 1 µM, compound concentration 1 uM, replicate 2
[3] = 12 h, 10 µM, compound concentration 10 uM, replicate 1
[4] = 12 h, 10 µM, compound concentration 10 uM, replicate 2
[5] = 24 h, 1 µM, compound concentration 1 uM, replicate 1
[6] = 24 h, 1 µM, compound concentration 1 uM, replicate 2
[7] = 24 h, 10 µM, compound concentration 10 uM, replicate 1
[8] = 24 h, 10 µM, compound concentration 10 uM, replicate 2
[9] = 48 h, 1 µM, compound concentration 1 uM, replicate 1
[10] = 48 h, 1 µM, compound concentration 1 uM, replicate 2
[11] = 48 h, 10 µM, compound concentration 10 uM, replicate 1
[12] = 48 h, 10 µM, compound concentration 10 uM, replicate 2

C[C@]12CC[C@@H]3c4ccc(O)cc4CC[C@H]3[C@@H]1CC[C@@H]2O [ESTRADIOL]
Population Apoptotic (%) [1]: 40%
Population Fragmented Nuclei (%) [1]: 10%
Population Healthy Nuclei (%) [1]: 45%
Population Hoechst High Intensity Objects (%) [1]: 14%
Population Membrane Permeable-Phenotype (%) [1]: 1%
Population Mitochondria Different-Phenotype (%) [1]: 72%
Population Mitotic Cells (%) [1]: 59%
Population Normal (%) [1]: 85%
Population Pyknosed Nuclei (%) [1]: 44%
Population Tubulin-Different-Phenotype (%) [1]: 41%
Population Apoptotic (%) [2]: 4%
Population Fragmented Nuclei (%) [2]: 7%
Population Healthy Nuclei (%) [2]: 42%
Population Hoechst High Intensity Objects (%) [2]: 3%
Population Membrane Permeable-Phenotype (%) [2]: 3%
Population Mitochondria Different-Phenotype (%) [2]: 10%
Population Mitotic Cells (%) [2]: 95%
Population Normal (%) [2]: 96%
Population Pyknosed Nuclei (%) [2]: 50%
Population Tubulin-Different-Phenotype (%) [2]: 11%
Population Apoptotic (%) [3]: 42%
Population Fragmented Nuclei (%) [3]: 11%
Population Hoechst High Intensity Objects (%) [3]: 15%
Population Membrane Permeable-Phenotype (%) [3]: 0%
Population Mitochondria Different-Phenotype (%) [3]: 76%
Population Mitotic Cells (%) [3]: 57%
Population Normal (%) [3]: 84%
Population Pyknosed Nuclei (%) [3]: 52%
Population Tubulin-Different-Phenotype (%) [3]: 29%
Population Apoptotic (%) [4]: 10%
Population Fragmented Nuclei (%) [4]: 5%
Population Healthy Nuclei (%) [4]: 36%
Population Hoechst High Intensity Objects (%) [4]: 5%
Population Membrane Permeable-Phenotype (%) [4]: 1%
Population Mitochondria Different-Phenotype (%) [4]: 11%
Population Mitotic Cells (%) [4]: 89%
Population Normal (%) [4]: 94%
Population Pyknosed Nuclei (%) [4]: 58%
Population Tubulin-Different-Phenotype (%) [4]: 9%
Population Apoptotic (%) [5]: 37%
Population Fragmented Nuclei (%) [5]: 12%
Population Healthy Nuclei (%) [5]: 52%
Population Hoechst High Intensity Objects (%) [5]: 16%
Population Membrane Permeable-Phenotype (%) [5]: 1%
Population Mitochondria Different-Phenotype (%) [5]: 45%
Population Mitotic Cells (%) [5]: 62%
Population Normal (%) [5]: 83%
Population Pyknosed Nuclei (%) [5]: 34%
Population Tubulin-Different-Phenotype (%) [5]: 34%
Population Apoptotic (%) [6]: 6%
Population Fragmented Nuclei (%) [6]: 3%
Population Healthy Nuclei (%) [6]: 64%
Population Hoechst High Intensity Objects (%) [6]: 3%
Population Membrane Permeable-Phenotype (%) [6]: 10%
Population Mitochondria Different-Phenotype (%) [6]: 6%
Population Mitotic Cells (%) [6]: 93%
Population Normal (%) [6]: 96%
Population Pyknosed Nuclei (%) [6]: 31%
Population Tubulin-Different-Phenotype (%) [6]: 21%
Population Apoptotic (%) [7]: 39%
Population Fragmented Nuclei (%) [7]: 11%
Population Healthy Nuclei (%) [7]: 46%
Population Hoechst High Intensity Objects (%) [7]: 16%
Population Membrane Permeable-Phenotype (%) [7]: 1%
Population Mitochondria Different-Phenotype (%) [7]: 53%
Population Mitotic Cells (%) [7]: 60%
Population Normal (%) [7]: 83%
Population Pyknosed Nuclei (%) [7]: 41%
Population Tubulin-Different-Phenotype (%) [7]: 39%
Population Apoptotic (%) [8]: 7%
Population Fragmented Nuclei (%) [8]: 5%
Population Healthy Nuclei (%) [8]: 47%
Population Hoechst High Intensity Objects (%) [8]: 5%
Population Membrane Permeable-Phenotype (%) [8]: 8%
Population Mitochondria Different-Phenotype (%) [8]: 12%
Population Mitotic Cells (%) [8]: 92%
Population Normal (%) [8]: 94%
Population Pyknosed Nuclei (%) [8]: 47%
Population Tubulin-Different-Phenotype (%) [8]: 12%
Population Apoptotic (%) [9]: 42%
Population Fragmented Nuclei (%) [9]: 15%
Population Healthy Nuclei (%) [9]: 61%
Population Hoechst High Intensity Objects (%) [9]: 13%
Population Membrane Permeable-Phenotype (%) [9]: 3%
Population Mitochondria Different-Phenotype (%) [9]: 20%
Population Mitotic Cells (%) [9]: 57%
Population Normal (%) [9]: 86%
Population Pyknosed Nuclei (%) [9]: 23%
Population Tubulin-Different-Phenotype (%) [9]: 25%
Population Apoptotic (%) [10]: 3%
Population Fragmented Nuclei (%) [10]: 5%
Population Healthy Nuclei (%) [10]: 81%
Population Hoechst High Intensity Objects (%) [10]: 3%
Population Membrane Permeable-Phenotype (%) [10]: 8%
Population Mitochondria Different-Phenotype (%) [10]: 3%
Population Mitotic Cells (%) [10]: 96%
Population Normal (%) [10]: 96%
Population Pyknosed Nuclei (%) [10]: 13%
Population Tubulin-Different-Phenotype (%) [10]: 13%
Population Apoptotic (%) [11]: 29%
Population Fragmented Nuclei (%) [11]: 16%
Population Healthy Nuclei (%) [11]: 56%
Population Hoechst High Intensity Objects (%) [11]: 11%
Population Membrane Permeable-Phenotype (%) [11]: 1%
Population Mitochondria Different-Phenotype (%) [11]: 30%
Population Mitotic Cells (%) [11]: 70%
Population Normal (%) [11]: 88%
Population Tubulin-Different-Phenotype (%) [11]: 25%
Population Apoptotic (%) [12]: 11%
Population Fragmented Nuclei (%) [12]: 3%
Population Healthy Nuclei (%) [12]: 69%
Population Hoechst High Intensity Objects (%) [12]: 4%
Population Membrane Permeable-Phenotype (%) [12]: 3%
Population Mitochondria Different-Phenotype (%) [12]: 4%
Population Mitotic Cells (%) [12]: 88%
Population Normal (%) [12]: 95%
Population Pyknosed Nuclei (%) [12]: 26%
Population Tubulin-Different-Phenotype (%) [12]: 10%

CC(C)c1noc(N2CCC(COc3ccc(-c4ccc(S(C)(=O)=O)cc4)nc3)CC2)n1 [GSK-1292263]
Population Apoptotic (%) [1]: 36%
Population Fragmented Nuclei (%) [1]: 14%
Population Healthy Nuclei (%) [1]: 31%
Population Hoechst High Intensity Objects (%) [1]: 14%
Population Membrane Permeable-Phenotype (%) [1]: 8%
Population Mitochondria Different-Phenotype (%) [1]: 65%
Population Mitotic Cells (%) [1]: 63%
Population Normal (%) [1]: 85%
Population Pyknosed Nuclei (%) [1]: 54%
Population Tubulin-Different-Phenotype (%) [1]: 34%
Total Cell Count [1]: 304
Population Apoptotic (%) [2]: 12%
Population Fragmented Nuclei (%) [2]: 2%
Population Healthy Nuclei (%) [2]: 50%
Population Hoechst High Intensity Objects (%) [2]: 1%
Population Membrane Permeable-Phenotype (%) [2]: 7%
Population Mitochondria Different-Phenotype (%) [2]: 15%
Population Mitotic Cells (%) [2]: 87%
Population Normal (%) [2]: 98%
Population Pyknosed Nuclei (%) [2]: 46%
Population Tubulin-Different-Phenotype (%) [2]: 16%
Total Cell Count [2]: 228
Population Apoptotic (%) [3]: 50%
Population Fragmented Nuclei (%) [3]: 14%
Population Healthy Nuclei (%) [3]: 11%
Population Hoechst High Intensity Objects (%) [3]: 18%
Population Membrane Permeable-Phenotype (%) [3]: 16%
Population Mitochondria Different-Phenotype (%) [3]: 68%
Population Mitotic Cells (%) [3]: 50%
Population Normal (%) [3]: 81%
Population Pyknosed Nuclei (%) [3]: 74%
Population Tubulin-Different-Phenotype (%) [3]: 72%
Total Cell Count [3]: 276
Population Apoptotic (%) [4]: 13%
Population Fragmented Nuclei (%) [4]: 7%
Population Healthy Nuclei (%) [4]: 20%
Population Hoechst High Intensity Objects (%) [4]: 12%
Population Membrane Permeable-Phenotype (%) [4]: 8%
Population Mitochondria Different-Phenotype (%) [4]: 26%
Population Mitotic Cells (%) [4]: 86%
Population Normal (%) [4]: 87%
Population Pyknosed Nuclei (%) [4]: 72%
Population Tubulin-Different-Phenotype (%) [4]: 26%
Total Cell Count [4]: 131
Population Apoptotic (%) [5]: 39%
Population Fragmented Nuclei (%) [5]: 15%
Population Healthy Nuclei (%) [5]: 32%
Population Hoechst High Intensity Objects (%) [5]: 19%
Population Membrane Permeable-Phenotype (%) [5]: 2%
Population Mitochondria Different-Phenotype (%) [5]: 57%
Population Mitotic Cells (%) [5]: 60%
Population Normal (%) [5]: 80%
Population Pyknosed Nuclei (%) [5]: 51%
Population Tubulin-Different-Phenotype (%) [5]: 37%
Total Cell Count [5]: 316
Population Apoptotic (%) [6]: 15%
Population Fragmented Nuclei (%) [6]: 6%
Population Healthy Nuclei (%) [6]: 62%
Population Hoechst High Intensity Objects (%) [6]: 3%
Population Membrane Permeable-Phenotype (%) [6]: 8%
Population Mitochondria Different-Phenotype (%) [6]: 14%
Population Mitotic Cells (%) [6]: 84%
Population Normal (%) [6]: 96%
Population Pyknosed Nuclei (%) [6]: 31%
Population Tubulin-Different-Phenotype (%) [6]: 31%
Total Cell Count [6]: 270
Population Apoptotic (%) [7]: 58%
Population Fragmented Nuclei (%) [7]: 15%
Population Healthy Nuclei (%) [7]: 12%
Population Hoechst High Intensity Objects (%) [7]: 23%
Population Membrane Permeable-Phenotype (%) [7]: 7%
Population Mitochondria Different-Phenotype (%) [7]: 78%
Population Mitotic Cells (%) [7]: 41%
Population Normal (%) [7]: 76%
Population Pyknosed Nuclei (%) [7]: 72%
Population Tubulin-Different-Phenotype (%) [7]: 75%
Total Cell Count [7]: 298
Population Apoptotic (%) [8]: 14%
Population Fragmented Nuclei (%) [8]: 7%
Population Healthy Nuclei (%) [8]: 38%
Population Hoechst High Intensity Objects (%) [8]: 9%
Population Membrane Permeable-Phenotype (%) [8]: 4%
Population Mitochondria Different-Phenotype (%) [8]: 32%
Population Mitotic Cells (%) [8]: 85%
Population Normal (%) [8]: 90%
Population Pyknosed Nuclei (%) [8]: 53%
Population Tubulin-Different-Phenotype (%) [8]: 55%
Total Cell Count [8]: 139
Population Apoptotic (%) [9]: 37%
Population Fragmented Nuclei (%) [9]: 16%
Population Healthy Nuclei (%) [9]: 41%
Population Hoechst High Intensity Objects (%) [9]: 14%
Population Membrane Permeable-Phenotype (%) [9]: 4%
Population Mitochondria Different-Phenotype (%) [9]: 32%
Population Mitotic Cells (%) [9]: 62%
Population Normal (%) [9]: 85%
Population Pyknosed Nuclei (%) [9]: 42%
Population Tubulin-Different-Phenotype (%) [9]: 35%
Total Cell Count [9]: 377
Population Apoptotic (%) [10]: 14%
Population Fragmented Nuclei (%) [10]: 4%
Population Healthy Nuclei (%) [10]: 80%
Population Hoechst High Intensity Objects (%) [10]: 4%
Population Membrane Permeable-Phenotype (%) [10]: 8%
Population Mitochondria Different-Phenotype (%) [10]: 3%
Population Mitotic Cells (%) [10]: 85%
Population Normal (%) [10]: 95%
Population Pyknosed Nuclei (%) [10]: 14%
Population Tubulin-Different-Phenotype (%) [10]: 22%
Total Cell Count [10]: 482
Population Apoptotic (%) [11]: 63%
Population Fragmented Nuclei (%) [11]: 24%
Population Healthy Nuclei (%) [11]: 10%
Population Hoechst High Intensity Objects (%) [11]: 25%
Population Membrane Permeable-Phenotype (%) [11]: 8%
Population Mitochondria Different-Phenotype (%) [11]: 37%
Population Mitotic Cells (%) [11]: 36%
Population Normal (%) [11]: 74%
Population Pyknosed Nuclei (%) [11]: 64%
Population Tubulin-Different-Phenotype (%) [11]: 58%
Total Cell Count [11]: 296
Population Apoptotic (%) [12]: 14%
Population Fragmented Nuclei (%) [12]: 8%
Population Healthy Nuclei (%) [12]: 62%
Population Hoechst High Intensity Objects (%) [12]: 3%
Population Membrane Permeable-Phenotype (%) [12]: 12%
Population Mitochondria Different-Phenotype (%) [12]: 12%
Population Mitotic Cells (%) [12]: 85%
Population Normal (%) [12]: 96%
Population Pyknosed Nuclei (%) [12]: 28%
Population Tubulin-Different-Phenotype (%) [12]: 54%
Total Cell Count [12]: 176
